In ChEMBL document CHEMBL1123291, “Modified di- and tripeptides of the C-terminal portion of oxytocin and vasopressin as possible cognition activation agents” (1986) one finds Reversal data, which are given here for 37 compounds.

Format in all cases: functional
Assay [1] concerns Mus musculus. Briefly: Ability to reverse electroconvulsive shock-induced amnesia in rodents following 1 ug/kg i.m. administration. The procedure, abridged:
(§1)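 Passive avoidance (step-through, lighted vs darkened compartment). […], ECS (20 mA, 1 s) was given transcorneally via saline-soaked electrodes, and maximal hindlimb extension was required. Drug was given im at selected doses 2 h post-training. One hour later, entry latency to the dark side was recorded, with 60 s counted as retention. At least 75% of ECS controls had to be amnesic. Replicates were mostly not run.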

The test system of assay [2] is Mus musculus. Briefly: Ability to reverse electroconvulsive shock-induced amnesia in rodents following 0.01 mg/kg i.m. administration. The following applies: route intramuscular. The procedure, abridged:
as §1

For assay [3], the system named is Mus musculus. Briefly: Ability to reverse electroconvulsive shock-induced amnesia in rodents following 0.1 mg/kg i.m. administration. To be noted: route intramuscular. The procedure, abridged: as §1
The test system of assay [4] is Rattus norvegicus. The experiment in a line: Ability (% reversal in rats) to reverse electroconvulsive shock-induced amnesia in rodents at a dose of 0.0010 (mg/kg) (following i.m. administration). The procedure, abridged: as §1
Assay [5] concerns Rattus norvegicus. Briefly: Ability (% reversal in rats) to reverse electroconvulsive shock-induced amnesia in rodents at a dose of 0.010 (mg/kg) administered intramuscularly (im). The procedure, abridged: as §1
The subject of assay [6] is Rattus norvegicus. Briefly: Ability (% reversal in rats) to reverse electroconvulsive shock-induced amnesia in rodents at a dose of 0.10 (mg/kg) (following intramuscular dosing). The procedure, abridged:
as §1

Assay [7] relates to Rattus norvegicus. Briefly: Compound was tested for its ability (% reversal in rats) to reverse electroconvulsive shock-induced amnesia in rodents at a dose of 1 (mg/kg) administered intramuscularly (im). In a few lines:
as §1

Assay [8] has as its system Rattus norvegicus. Briefly: Compound was tested for its ability (% reversal in rats) to reverse electroconvulsive shock-induced amnesia in rodents at a dose of 10 (mg/kg) administered intramuscularly (im). In a few lines:
as §1

The subject of assay [9] is Rattus norvegicus. Briefly: Compound was tested for its ability (% reversal in rats) to reverse electroconvulsive shock-induced amnesia in rodents at a dose of 100 (mg/kg) administered intramuscularly (im). The procedure, abridged: as §1

Non-standard residues stand in square brackets, D forms with d. Residues, ends and D or L forms follow the SMILES beside them. ξ: configuration not given here. *: point of attachment. Arg(NO2) = N=C(NCCC[C@H](N)C(=O)O)N[N+](=O)[O-]; ξArg(NO2) = N=C(NCCCC(N)C(=O)O)N[N+](=O)[O-]; Cbz = O=C(OCc1ccccc1)*; Boc = CC(C)(C)OC(=O)*; ξK = NCCCCC(N)C(=O)O

As to `CC(C)C[C@H](NC(=O)[C@@H]1CCCN1C(=O)OCc1ccccc1)C(=O)NCC(N)=O` (Cbz-Pro-Leu-Gly-NH2), the Reversal with Mus musculus [1] is 93%; with Mus musculus [2], 47%; in the assay on Mus musculus [3] it was 100%.
Consider `O=C(O)CNC(=O)COCC1CCCN1C(=O)OCc1ccccc1` (centres undefined), for which the Reversal in the assay with Rattus norvegicus [4] was 14%; in the assay on Rattus norvegicus [5], 43%; in the assay on Rattus norvegicus [6], 57%.
For the compound `O=C(NCCCCC(CO)NC(=O)C1CCCN1C(=O)OCc1ccccc1)OCc1ccccc1` (centres undefined), the Reversal in the assay on Rattus norvegicus [4] came out at 50%; with Rattus norvegicus [5], 40%; in the assay on Rattus norvegicus [6] it was 40%; in the assay with Rattus norvegicus [7], 0%; in the assay on Rattus norvegicus [8] it was 20%; with Rattus norvegicus [9] it was 0%.
As for `COC(=O)CNC(=O)[C@H](CCCCNC(=O)OC(C)(C)C)NC(=O)[C@@H]1CCCN1C(=O)OCc1ccccc1` (Cbz-Pro-Lys(Boc)-Gly-OMe), the Reversal with Mus musculus [1] is given as 91%; in the assay on Mus musculus [2], 54%; in the assay on Mus musculus [3] it was 0%.
On to `Cc1ccc(C(=O)NC(CSCC(=O)O)CC(C)C)s1` (centres undefined), for which the Reversal in the assay with Rattus norvegicus [4] is recorded as 60%; in the assay on Rattus norvegicus [5], 60%; in the assay on Rattus norvegicus [6], 20%.
Turning to `O=C(NCCCCC(SCC1CCCN1C(=O)OCc1ccccc1)C(=O)[O-])OCc1ccccc1.[Na+]` (centres undefined), the Reversal with Rattus norvegicus [4] came out at 45%; in the assay with Rattus norvegicus [5], 12%; in the assay on Rattus norvegicus [6] it was 45%.
Take `CC(C)(C)OC(=O)N1CCC[C@H]1C(=O)N[C@@H](CCCN=C(N)N)C(=O)NCC(N)=O` (Boc-Pro-Arg-Gly-NH2): the figures for the Reversal with Mus musculus [1], in the assay with Mus musculus [2] and in the assay on Mus musculus [3] were 0%, 43% and 71%, respectively.
On to `CC(C)CC(CSCC(N)=O)NCC1CCCN1C(=O)OCc1ccccc1` (centres undefined), for which the results for the Reversal in the assay on Rattus norvegicus [4], in the assay on Rattus norvegicus [5] and in the assay with Rattus norvegicus [6] were 45%, 25% and 25%, respectively.
With `CC(C)(C)OC(=O)N1CCC[C@H]1C(=O)N[C@@H](CCCCNC(=O)OCc1ccccc1)C(=O)NCC(N)=O` (Boc-Pro-Lys(Cbz)-Gly-NH2), the Reversal in the assay with Mus musculus [1] is 91%; with Mus musculus [2] it was 63%; in the assay on Mus musculus [3] it was 0%.
With `CC(C)CC(COCC(=O)O)NC(=O)C1CCCN1C(=O)OCc1ccccc1` (centres undefined), the Reversal is 29% with Rattus norvegicus [4], 0% in the assay on Rattus norvegicus [5] and 0% in the assay with Rattus norvegicus [6].
`Cc1ccc(S(=O)(=O)N2CCCC2CN[C@@H](CC(C)C)C(=O)NCC(N)=O)cc1` (some centres undefined): the Reversal stood at 0% in the assay with Rattus norvegicus [4]; 0% with Rattus norvegicus [5]; 34% in the assay with Rattus norvegicus [6]; 75% in the assay on Rattus norvegicus [7]; 62% in the assay on Rattus norvegicus [8]; 87% in the assay with Rattus norvegicus [9].
In the case of `CC(C)CC(OCC1CCCN1C(=O)OCc1ccccc1)C(=O)NCC(N)=O` (centres undefined), the Reversal in the assay with Rattus norvegicus [4] was 33%; in the assay with Rattus norvegicus [5], 0%; with Rattus norvegicus [6] it was 0%.
As for `CC(C)(C)OC(=O)N1CCC[C@H]1C(=O)N[C@@H](CCC/N=C(\N)N[N+](=O)[O-])C(=O)NCC(N)=O` (Boc-Pro-[Arg(NO2)]-Gly-NH2), the results for the Reversal in the assay with Mus musculus [1], with Mus musculus [2] and in the assay with Mus musculus [3] were 44%, 20% and 33%, respectively.
In the case of `CC(C)C[C@H](NC(=O)[C@@H]1CCCN1)C(=O)NCC(N)=O` (H-Pro-Leu-Gly-NH2), the Reversal in the assay with Mus musculus [1] is reported as 42%; in the assay on Mus musculus [2], 33%; in the assay on Mus musculus [3], 42%; in the assay with Rattus norvegicus [4], 14%; in the assay with Rattus norvegicus [5], 43%; in the assay on Rattus norvegicus [6], 43%.
Regarding `CC(C)CC(CSCC(=O)O)NC(=O)C1CCCN1C(=O)OCc1ccccc1` (centres undefined), the Reversal came out at 69% with Mus musculus [1]; 77% with Mus musculus [2]; 69% in the assay on Mus musculus [3]; 57% in the assay on Rattus norvegicus [4]; 57% in the assay on Rattus norvegicus [5]; 14% in the assay with Rattus norvegicus [6].
As to `NC(=O)CNC(=O)[C@@H](N)CCCN=C(N)N` (H-Arg-Gly-NH2), the Reversal with Mus musculus [1] came out at 51%; in the assay with Mus musculus [2] it was 20%; in the assay on Mus musculus [3], 27%.
Regarding `CC(C)CC(OCC1CCCN1C(=O)OCc1ccccc1)C(=O)NCC(=O)O` (centres undefined), the Reversal with Rattus norvegicus [4] is 29%; in the assay with Rattus norvegicus [5], 71%; in the assay on Rattus norvegicus [6] it was 43%.
The corresponding values for `CC(C)(C)OC(=O)N1CCCC1CN[C@@H](CCCCNC(=O)OCc1ccccc1)C(=O)NCC(N)=O` (some centres undefined) are 16%, 33% and 16%.
The corresponding values for `Cc1ccc(S(=O)(=O)N2CCCC2C(=O)NC(CNCC(=O)O)CC(C)C)cc1` (centres undefined) are 17%, 33% and 17%.
Turning to `NCCCC[C@H](NC(=O)[C@@H]1CCCN1)C(=O)NCC(N)=O` (H-Pro-Lys-Gly-NH2), the Reversal was found to be 100% with Mus musculus [1]; 48% with Mus musculus [2]; 39% with Mus musculus [3]; 78% with Rattus norvegicus [4]; 78% in the assay with Rattus norvegicus [5]; 78% in the assay on Rattus norvegicus [6].
With `NCCCC[C@H](NC(=O)[C@@H]1CCCN1C(=O)OCc1ccccc1)C(=O)NCC(N)=O` (Cbz-Pro-Lys-Gly-NH2), the Reversal is 9% in the assay on Mus musculus [1], 100% with Mus musculus [2] and 63% with Mus musculus [3].
Regarding `Cc1ccc(S(=O)(=O)N2CCCC2CNC(CC(C)C)C(=O)NCC(=O)O)cc1` (centres undefined), the Reversal in the assay on Rattus norvegicus [4] is 33%; in the assay with Rattus norvegicus [5], 33%; with Rattus norvegicus [6], 0%.
Consider `NC(=O)CC[C@@H]1NC(=O)[C@H](Cc2ccccc2)NC(=O)[C@H](Cc2ccc(O)cc2)NC(=O)[C@@H](N)CSSC[C@@H](C(=O)N2CCC[C@H]2C(=O)N[C@@H](CCCN=C(N)N)C(=O)NCC(N)=O)NC(=O)[C@H](CC(N)=O)NC1=O`, for which the Reversal with Rattus norvegicus [4] is listed as 0%; in the assay with Rattus norvegicus [5], 100%; in the assay with Rattus norvegicus [6], 60%.
In the same order, the values of `CC(C)CC(CSCC(=O)O)NC(=O)c1ccccn1` (centres undefined) are 57%, 0% and 14%.
The corresponding values for `CC(C)CC(/C=C/CC(N)=O)NC(=O)C1CCCN1C(=O)OCc1ccccc1` (centres undefined) are 33%, 77% and 44%.
Take `CCSCCNC(=O)C(CC(C)C)SCC1CCCN1C(=O)OCc1ccccc1` (centres undefined): the values for the Reversal in the assay on Rattus norvegicus [4], with Rattus norvegicus [5] and in the assay on Rattus norvegicus [6] were 33%, 0% and 0%, respectively.
Consider `CC(C)(C)OC(=O)NC(CCC/N=C(\N)N[N+](=O)[O-])C(=O)NCC(N)=O` (centres undefined) (Boc-[ξArg(NO2)]-Gly-NH2), for which the figures for the Reversal with Mus musculus [1], in the assay on Mus musculus [2] and in the assay on Mus musculus [3] were 33%, 53% and 73%, respectively.
For `NC(=O)CNC(=O)COCC1CCCN1C(=O)OCc1ccccc1` (centres undefined), the Reversal with Rattus norvegicus [4] was 56%; in the assay with Rattus norvegicus [5], 33%; with Rattus norvegicus [6], 20%.
For `CC(C)(C)OC(=O)NCCCC[C@H](NC(=O)[C@@H]1CCCN1C(=O)OCc1ccccc1)C(=O)NCC(N)=O` (Cbz-Pro-Lys(Boc)-Gly-NH2), the values for the Reversal in the assay with Rattus norvegicus [4], in the assay with Rattus norvegicus [5] and in the assay on Rattus norvegicus [6] were 50%, 0% and 0%, respectively.
For `CC(C)(C)OC(=O)NC(CCCCNC(=O)OCc1ccccc1)C(=O)NCC(N)=O` (centres undefined) (Boc-[ξK](Cbz)-Gly-NH2), the Reversal with Mus musculus [1] worked out at 48%; in the assay on Mus musculus [2], 53%; in the assay with Mus musculus [3] it was 35%; in the assay on Rattus norvegicus [4] it was 33%; in the assay with Rattus norvegicus [5] it was 47%; in the assay on Rattus norvegicus [6] it was 16%.
For `CC(C)CC1CN(C[C@H](CC(C)C)NC(=O)[C@@H]2CCC(=O)N2)CC(=O)N1` (some centres undefined), the Reversal in the assay on Rattus norvegicus [7], in the assay on Rattus norvegicus [8] and in the assay on Rattus norvegicus [9] was 0% throughout.
With `CC(C)(C)OC(=O)NCCCCC(NC(=O)OCc1ccccc1)C(=O)NCC(N)=O` (centres undefined) (Cbz-[ξK](Boc)-Gly-NH2), the Reversal in the assay on Mus musculus [1] was 33%; in the assay on Mus musculus [2], 25%; with Mus musculus [3] it was 33%.
On to `CCCNC(=O)C(CC(C)C)SCC1CCCN1C(=O)OCc1ccccc1` (centres undefined), for which the Reversal with Rattus norvegicus [4] was 60%; with Rattus norvegicus [5] it was 20%; in the assay on Rattus norvegicus [6], 20%.
Consider `N=C(N)NCCC[C@H](NC(=O)[C@@H]1CCCN1)C(=O)NCC(N)=O` (H-Pro-Arg-Gly-NH2), for which the values for the Reversal with Mus musculus [1], with Mus musculus [2] and in the assay on Mus musculus [3] were 30%, 0% and 30%, respectively.
Take `NCCCC[C@H](NC(=O)[C@@H]1CCCN1C(=O)OCc1ccccc1)C(=O)NCC(=O)O` (Cbz-Pro-Lys-Gly-OH): the Reversal with Mus musculus [1] was 100%; in the assay with Mus musculus [2], 79%; with Mus musculus [3], 79%.
For `CC(C)CC(COCC(N)=O)NC(=O)C1CCCN1C(=O)OCc1ccccc1` (centres undefined), the Reversal with Rattus norvegicus [4] is reported as 42%; in the assay with Rattus norvegicus [5] it was 57%; in the assay on Rattus norvegicus [6] it was 14%.
Turning to `CC(C)(C)OC(=O)N1CCC[C@H]1C(=O)N[C@@H](CCCCN)C(=O)NCC(N)=O` (Boc-Pro-Lys-Gly-NH2), the Reversal with Mus musculus [1] amounted to 25%; in the assay with Mus musculus [2] it was 17%; in the assay on Mus musculus [3], 33%.
